Measured values published in PMC7501955 (Drug Design, Development and Therapy, 2020).

System: duck HBV (DHBV)
Experiment: Antiviral efficacy in a duck HBV model, serum DHBV DNA by quantitative PCR
Assay type: in vivo, Pekin ducklings
Conditions: DHBV-infected ducks, 50 mg/kg 3TC; for Serum DHBV DNA: P<0.001
Summary of the method: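 Pekin ducklings were infected with DHBV-positive duck serum and assayed for DNA load 7 days later (T0). Groups of five received test compound at 25, 50 or 100 mg/kg by oral gavage for 14 days. Controls were saline (negative) and 3TC 50 mg/kg once daily (positive). Serum DHBV DNA was measured by qPCR on treatment days 0, 7, 14 and 3 days after stopping; mean ± SD.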

Nc1ccn([C@@H]2CS[C@H](CO)O2)c(=O)n1 [3TC, lamivudine]
Reduction of serum DHBV DNA compared to vehicle controls (T7): up to 2 log10
Serum DHBV DNA (T7 (day 7 of treatment)): significantly inhibited
Serum DHBV DNA (T14 (day 14 of treatment)): significantly inhibited
